Laboratory results taken from ChEMBL document CHEMBL1129996, “1-Aryl-3,5-dihydro-4H-2,3-benzodiazepin-4-ones: novel AMPA receptor antagonists” (J Med Chem, 1997).
Several values for one entry are separate records, joined by “and”; a condition that tells them apart may be missing. Equal entries are not always repeated.

Test system: Mus musculus
Test: Anticonvulsant activity against tonic phase of the audiogenic seizures in DBA / 2 mice 30 min after ip administration at a dose range 10-100 uM/kg
Format: functional
Details: 0.5 h
In short: (§1)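 Groups of 10 DBA/2 mice of either sex; drug ip (0.1 mL/10 g) as fresh solution in 50% DMSO/50% saline, 30 min before auditory stimulation (12-16 kHz, 109 dB, 60 s or until tonic extension) under perspex dome after 60 s habituation. Latency and incidence of wild running, clonic and tonic phases scored; ED50 (95% confidence limits) by Litchfield-Wilcoxon.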

| Compound | ED50 |
| --- | --- |
| COc1cc2c(cc1OC)C(c1ccc(N(C(C)=O)C(C)=O)cc1)=NN(C(C)=O)C(=O)C2 | 43.9 µmol/kg and 19.2 mg/kg |
| COc1cc2c(cc1OC)C(c1ccc(Br)cc1)=NN(C)C(=O)C2 | 38 µmol/kg and 14.8 mg/kg |

Test system: Mus musculus
Test: Anticonvulsant activity against tonic phase of the audiogenic seizures in DBA / 2 mice 30 min after ip administration at a dose range 33-66 uM/kg
Format: functional
Details: 0.5 h
In short: as §1

| Compound | ED50 |
| --- | --- |
| COc1cc2c(cc1OC)C(c1ccc(Cl)cc1)=NN(C)C(=O)C2 | 38.6 µmol/kg and 13.3 mg/kg |

Test system: not listed separately
Test: Relative lipophilicity of compound
Format: physicochemical
Details: reversed-phase TLC, acetone/water 2:1
In short: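 Reversed-phase TLC type lipophilicity: plates dried 105 °C 1 h, mobile phase acetone:water 2:1, 1 µL of 3 mg/mL CHCl3 solution spotted; five runs with varied positions, mean Rf converted as Rm = log[(1/Rf) - 1].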

| Compound | Rm |
| --- | --- |
| COc1cc2c(cc1OC)C(c1ccc(C#N)cc1)=NN(C)C(=O)C2 | -0.031 |
| COc1cc2c(cc1OC)C(c1ccc(C#N)cc1)=NN(C(C)=O)C(=O)C2 | -0.065 |
| COc1cc2c(cc1OC)C(c1cccc(N)c1)=NN(C)C(=O)C2 | -0.327 |
| COc1cc2c(cc1OC)C(c1cccc([N+](=O)[O-])c1)=NN(C)C(=O)C2 | 0.052 |
| COc1cc2c(cc1OC)C(c1ccc(Cl)cc1)=NN(C)C(=O)C2 | 0.25 |
| COc1cc2c(cc1OC)C(c1ccc(N(C(C)=O)C(C)=O)cc1)=NN(C(C)=O)C(=O)C2 | -0.673 |
| COc1cc2c(cc1OC)C(c1ccc(Br)cc1)=NN(C)C(=O)C2 | 0.288 |
| COc1ccc2c(c1)CC(=O)NN=C2c1ccccc1 | -0.052 |
| COc1ccc2c(c1)CC(=O)N(C)N=C2c1ccccc1 | 0.189 |
| COc1cc2c(cc1OC)C(c1ccc(Cl)cc1)=NNC(=O)C2 | 0.017 |

Test system: not listed separately
Test: Therapeutic index it is the ratio between TD50 and ED50 (from the clonic phase of the audiogenic seizures)
Details: read-out: TI
In short: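 Therapeutic index computed as rotarod TD50 divided by ED50 for the clonic phase of audiogenic seizures in DBA/2 mice.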

| Compound | therapeutic index (TD50/ED50) |
| --- | --- |
| COc1ccc2c(c1)CC(=O)NN=C2c1ccccc1 | 2.6 |
| COc1cc2c(cc1OC)C(c1ccc(Cl)cc1)=NNC(=O)C2 | 2.3 |

Test system: Mus musculus
Test: Anticonvulsant activity against clonic phase of the audiogenic seizures in DBA / 2 mice 30 min after ip administration at a dose range 33-133 uM/kg
Format: functional
Details: 0.5 h
In short: as §1

| Compound | ED50 |
| --- | --- |
| COc1ccc2c(c1)CC(=O)N(C)N=C2c1ccccc1 | 117 µmol/kg and 32.8 mg/kg |

Test system: Mus musculus
Test: Anticonvulsant activity against clonic phase of the audiogenic seizures in DBA / 2 mice 30 min after ip administration at a dose range 10-100 uM/kg
Format: functional
Details: 0.5 h
In short: as §1

| Compound | ED50 |
| --- | --- |
| COc1cc2c(cc1OC)C(c1ccc(N(C(C)=O)C(C)=O)cc1)=NN(C(C)=O)C(=O)C2 | 56.8 µmol/kg and 24.8 mg/kg |
| COc1cc2c(cc1OC)C(c1ccc(Br)cc1)=NN(C)C(=O)C2 | 63 µmol/kg and 24.5 mg/kg |

Test system: Mus musculus
Test: Anticonvulsant activity against tonic phase of the audiogenic seizures in DBA / 2 mice 30 min after ip administration at a dose range 10-120 uM/kg
Format: functional
Details: 0.5 h
In short: as §1

| Compound | ED50 |
| --- | --- |
| COc1cc2c(cc1OC)C(c1ccc(C#N)cc1)=NN(C)C(=O)C2 | > 120 µmol/kg and > 44 mg/kg |
| COc1cc2c(cc1OC)C(c1ccc(C#N)cc1)=NN(C(C)=O)C(=O)C2 | > 120 µmol/kg and > 44 mg/kg |
| COc1cc2c(cc1OC)C(c1cccc([N+](=O)[O-])c1)=NN(C)C(=O)C2 | > 120 µmol/kg and > 44 mg/kg |

Test system: Mus musculus
Test: Pentylenetetrazole-induced seizures in Swiss mice after 45 min pretreatment at a dose range 33-200 uM/kg
Format: functional
Details: not given

| Compound | ED50 [µmol/kg] |
| --- | --- |
| COc1ccc2c(c1)CC(=O)NN=C2c1ccccc1 | 98.2 |
| COc1cc2c(cc1OC)C(c1ccc(Cl)cc1)=NNC(=O)C2 | 145 |

Test system: Mus musculus
Test: Anticonvulsant activity against clonic phase of the audiogenic seizures in DBA / 2 mice 30 min after ip administration at a dose range 10-66 uM/kg
Format: functional
Details: 0.5 h
In short: as §1

| Compound | ED50 |
| --- | --- |
| COc1cc2c(cc1OC)C(c1cccc(N)c1)=NN(C)C(=O)C2 | 36.8 µmol/kg and 11.9 mg/kg |

Test system: not listed separately
Test: Motor toxicity in 50% of mice on locomotion assessed by Rotarod test following 30 min ip administration
Format: organism-based
Details: mouse, in vivo
In short: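 Male Swiss mice (20-26 g, 48-54 days), groups of 10, trained on rotarod (3 cm, 8 rpm); tested 30 min after ip dosing. Impairment = failure to stay on for 2 min; TD50 (95% confidence limits) by Litchfield-Wilcoxon.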

| Compound | TD50 at 0.5 h [µmol/kg] |
| --- | --- |
| COc1cc2c(cc1OC)C(c1ccc(C#N)cc1)=NN(C)C(=O)C2 | > 150 |
| COc1cc2c(cc1OC)C(c1ccc(C#N)cc1)=NN(C(C)=O)C(=O)C2 | > 150 |
| COc1ccc2c(c1)CC(=O)NN=C2c1ccccc1 | 197 |
| COc1cc2c(cc1OC)C(c1ccc(Cl)cc1)=NNC(=O)C2 | 240 |

Test system: Mus musculus
Test: Anticonvulsant activity against clonic phase of the audiogenic seizures in DBA / 2 mice 30 min after ip administration at a dose range 10-120 uM/kg
Format: functional
Details: 0.5 h
In short: as §1

| Compound | ED50 |
| --- | --- |
| COc1cc2c(cc1OC)C(c1ccc(C#N)cc1)=NN(C)C(=O)C2 | > 120 µmol/kg and > 44 mg/kg |
| COc1cc2c(cc1OC)C(c1ccc(C#N)cc1)=NN(C(C)=O)C(=O)C2 | > 120 µmol/kg and > 44 mg/kg |
| COc1cc2c(cc1OC)C(c1cccc([N+](=O)[O-])c1)=NN(C)C(=O)C2 | > 120 µmol/kg and > 44 mg/kg |

Test system: Mus musculus
Test: Anticonvulsant activity against clonic phase of the audiogenic seizures in DBA / 2 mice 30 min after ip administration at a dose range 33-66 uM/kg
Format: functional
Details: 0.5 h
In short: as §1

| Compound | ED50 |
| --- | --- |
| COc1cc2c(cc1OC)C(c1ccc(Cl)cc1)=NN(C)C(=O)C2 | 41.2 µmol/kg and 14.2 mg/kg |

Test system: Mus musculus
Test: Anticonvulsant activity against tonic phase of the audiogenic seizures in DBA / 2 mice 30 min after ip administration at a dose range 33-200 uM/kg
Format: functional
Details: 0.5 h
In short: as §1

| Compound | ED50 |
| --- | --- |
| COc1ccc2c(c1)CC(=O)NN=C2c1ccccc1 | 64.8 µmol/kg and 17.2 mg/kg |
| COc1cc2c(cc1OC)C(c1ccc(Cl)cc1)=NNC(=O)C2 | 75.3 µmol/kg and 24.8 mg/kg |

Test system: Mus musculus
Test: Anticonvulsant activity against tonic phase of the audiogenic seizures in DBA / 2 mice 30 min after ip administration at a dose range 10-66 uM/kg
Format: functional
Details: 0.5 h
In short: as §1

| Compound | ED50 |
| --- | --- |
| COc1cc2c(cc1OC)C(c1cccc(N)c1)=NN(C)C(=O)C2 | 30.6 µmol/kg and 9.94 mg/kg |

Test system: Mus musculus
Test: Anticonvulsant activity against clonic phase of the audiogenic seizures in DBA / 2 mice 30 min after ip administration at a dose range 33-200 uM/kg
Format: functional
Details: 0.5 h
In short: as §1

| Compound | ED50 |
| --- | --- |
| COc1ccc2c(c1)CC(=O)NN=C2c1ccccc1 | 75.5 µmol/kg and 20 mg/kg |
| COc1cc2c(cc1OC)C(c1ccc(Cl)cc1)=NNC(=O)C2 | 102 µmol/kg and 33.7 mg/kg |

Test system: Mus musculus
Test: Anticonvulsant activity against tonic phase of the audiogenic seizures in DBA / 2 mice 30 min after ip administration at a dose range 33-133 uM/kg
Format: functional
Details: 0.5 h
In short: as §1

| Compound | ED50 |
| --- | --- |
| COc1ccc2c(c1)CC(=O)N(C)N=C2c1ccccc1 | 99.1 µmol/kg and 27.8 mg/kg |

Test system: Mus musculus
Test: Anticonvulsant activity against the maximal electroshock in Swiss mice after 45 minutes pretreatment at a dose range 33-200 uM/kg
Format: functional
Details: not given
In short: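 Swiss mice dosed ip in 50% DMSO/50% saline 45 min before ear-clip electroshock (50 mA, 20 ms pulses, 35 Hz, 400 ms). Protection = abolition of tonic hindlimb extension. Usually 4-5 doses with 8-10 mice each; ED50 (95% confidence limits) by Litchfield-Wilcoxon.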

| Compound | ED50 [µmol/kg] |
| --- | --- |
| COc1ccc2c(c1)CC(=O)NN=C2c1ccccc1 | 73.4 |
| COc1cc2c(cc1OC)C(c1ccc(Cl)cc1)=NNC(=O)C2 | 115 |
